Test results from ChEMBL document CHEMBL5154701, “Thieno[2,3-d]pyrimidine-2,4(1H,3H)-dione Derivative Inhibits d-Dopachrome Tautomerase Activity and Suppresses the Proliferation of Non-Small Cell Lung Cancer Cells” (J Med Chem, 2022).
≈ marks a conversion by molar mass, not a printed value. Each block holds one molecule with its values, some of them ahead of it. Calls of active or inactive are those of the source. The calls are words filed in the database; no cut-off is given here.

What was measured:
[1] = Inhibition of human recombinant MIF2 tautomerase activity expressed in bacterial expression system assessed as PP conversion incubated for 10 mins by tautomerase assay
Homo sapiens [2] = organism: Homo sapiens; experiment: Substrate activity at MIF2 tautomerase (unknown origin) assessed as rate constant Km
Method in brief: (§1)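 Keto-enol tautomerization kinetics with phenylpyruvate, 4-chloro-, 4-hydroxy- and 4-methoxyphenylpyruvate as substrates. Initial conversion velocities taken from the linear first 3 min of UV absorbance increase. Kcat, Km and Kcat/Km derived from these rates.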

Homo sapiens [3] = organism: Homo sapiens; experiment: Substrate activity at MIF2 tautomerase (unknown origin) assessed as ratio of Kcat to Km; method in brief: as §1
Homo sapiens [4] = organism: Homo sapiens; experiment: Substrate activity at MIF2 tautomerase (unknown origin) assessed as rate constant Kcat; method in brief: as §1
A549 [5] = experiment: Inhibition of colony formation in human A549 cells assessed as colony number measured after 5 days by crystal violet staining method; type: functional, cell-based; details: dose 1-10 µM, time 5.0 day, DDE = dose-dependent effect
Method in brief: (§2)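 Seeded at 1000 cells/well in RPMI-1640 with 10% FBS and incubated overnight. Exposed to compound or DMSO for 5 days. Fixed in 4% paraformaldehyde for 20 min, then stained with 0.5% crystal violet for 20 min. Colonies imaged, dissolved in acetic acid, and absorbance read at 590 nm. Values relative to DMSO wells. Three experiments, mean ± SD.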

A549 [6] = experiment: Antiproliferative against human A549 cells assessed as inhibition of cell viability at 1 uM measured after 72 hrs by fluorescence based assay; type: functional
Method in brief: (§3)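 Cells in RPMI-1640 with 10% FBS, 37 °C, 5% CO2, seeded at 1000 cells/well and cultured overnight. Treated with compound (0.25–10 μM) for 72 h. Relative cell number from DNA content by CyQUANT Direct, with 60 min detection reagent and fluorescence read at 485/535 nm. Normalized to DMSO control. Mean ± SD of three experiments.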

NCI-H1650 [7] = experiment: Inhibition of colony formation in human NCI-H1650 cells at 10 uM measured after 5 days by crystal violet staining method; type: functional; details: NCI-H1650, 120 h, time 5 day; method in brief: as §2
NCI-H1650 [8] = experiment: Inhibition of colony formation in human NCI-H1650 cells assessed as colony number measured after 5 days by crystal violet staining method; type: functional, cell-based; details: dose 1-10 µM, time 5.0 day, DDE = dose-dependent effect; method in brief: as §2
A549 [9] = experiment: Induction of cell cycle arrest in human A549 cells assessed as accumulation of cells in G0/G1 phase for 2 days by flow cytometry analysis; type: functional, cell-based; details: dose 5-10 µM, time 2.0 day, DDE = dose-dependent effect
Method in brief: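 A549 seeded at 1 × 10^5 per well and treated next day with compound or vehicle for 48 h. Cells trypsinized, then stained with 20 μg/mL propidium iodide plus 0.1% Triton X-100 for 15 min at room temperature. 30 000 cells acquired by flow cytometry and G0/G1, S and G2/M fractions gated. n = 3, mean ± SD.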

NCI-H1299 [10] = experiment: Inhibition of colony formation in human NCI-H1299 cells assessed as colony number measured after 5 days by crystal violet staining method; type: functional, cell-based; details: dose 1-10 µM, time 5.0 day, DDE = dose-dependent effect; method in brief: as §2
[11] = Solubility of the compound; type: physicochemical
HCC827 [12] = experiment: Inhibition of colony formation in human HCC827 cells assessed as colony number measured after 5 days by crystal violet staining method; type: functional, cell-based; details: dose 1-10 µM, time 5.0 day, DDE = dose-dependent effect; method in brief: as §2
NCI-H1299 [13] = experiment: Antiproliferative against human NCI-H1299 cells assessed as inhibition of cell viability measured after 72 hrs by fluorescence based assay; type: functional; method in brief: as §3
HCC827 [14] = experiment: Inhibition of colony formation in human HCC827 cells at 10 uM measured after 5 days by crystal violet staining method; type: functional; details: HCC827, 120 h, time 5 day; method in brief: as §2
NCI-H1299 [15] = experiment: Inhibition of colony formation in human NCI-H1299 cells assessed as colony size measured after 5 days by crystal violet staining method; type: functional, cell-based; details: dose 1-10 µM, time 5.0 day, DDE = dose-dependent effect; method in brief: as §2
A549 [16] = experiment: Antiproliferative against human A549 cells assessed as inhibition of cell viability measured after 72 hrs by fluorescence based assay; type: functional; method in brief: as §3
A549 [17] = experiment: Inhibition of colony formation in human A549 cells assessed as colony size measured after 5 days by crystal violet staining method; type: functional, cell-based; details: dose 1-10 µM, time 5.0 day, DDE = dose-dependent effect; method in brief: as §2
A549 [18] = experiment: Inhibition of MIF2 related signalling pathway assessed as inhibition of MIF2 induced ERK phosphorylation in human A549 cells in presence of recombinant MIF2 incubated for 15 min by Western blot analysis; type: cell-based; details: dose 0.1-10 µM, DDE = dose-dependent effect
Method in brief: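 A549 (3 × 10^5/well) grown overnight in RPMI with 0.5% FBS. Stimulated 15 min with recombinant MIF2 (100 ng/mL, serum-free), alone or preincubated with compound. Lysed in RIPA with phosphatase/protease inhibitors, and 20 μg protein blotted for pERK, ERK and GAPDH. pERK:ERK densitometry normalized to control; n = 2.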

NCI-H1650 [19] = experiment: Inhibition of colony formation in human NCI-H1650 cells assessed as colony size measured after 5 days by crystal violet staining method; type: functional, cell-based; details: dose 1-10 µM, time 5.0 day, DDE = dose-dependent effect; method in brief: as §2
HCC827 [20] = experiment: Inhibition of colony formation in human HCC827 cells assessed as colony size measured after 5 days by crystal violet staining method; type: functional, cell-based; details: dose 1-10 µM, time 5.0 day, DDE = dose-dependent effect; method in brief: as §2
Homo sapiens [21] = organism: Homo sapiens; experiment: Stabilization of human recombinant MIF2 expressed in bacterial expression system assessed as apparent melting temperature by fluorescence based thermal shift assay; details: DDE = dose-dependent effect
Method in brief: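 Recombinant MIF2 expressed from pET20b(+) in E. coli BL21(DE3) and purified by Q sepharose, phenyl sepharose and size exclusion (trimer), in 20 mM sodium phosphate pH 8.0. Fluorescence-based thermal shift read-out: apparent melting temperature with compound versus DMSO control, with ΔTm as the difference.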

NCI-H1299 [22] = experiment: Inhibition of colony formation in human NCI-H1299 cells at 10 uM measured after 5 days by crystal violet staining method; type: functional; details: NCI-H1299, 120 h, time 5 day; method in brief: as §2
HCC827 [23] = experiment: Antiproliferative against human HCC827 cells assessed as inhibition of cell viability measured after 72 hrs by fluorescence based assay; type: functional; method in brief: as §3
A549 [24] = experiment: Inhibition of colony formation in human A549 cells at 10 uM measured after 5 days by crystal violet staining method; type: functional; details: A549, 120 h, time 5 day; method in brief: as §2
NCI-H1650 [25] = experiment: Antiproliferative against human NCI-H1650 cells assessed as inhibition of cell viability measured after 72 hrs by fluorescence based assay; type: functional; method in brief: as §3
[26] = Inhibition of human MIF2 tautomerase activity expressed in Escherichia coli by anion-exchange chromatography
[27] = Inhibition of MIF2 (unknown origin); set-up: species or system Homo sapiens

- IC50 [1]: 4.3 µM
Molecule: COc1cccc(Cc2nc3sc(-c4ccc(Cl)cc4)c(C)c3c(=O)[nH]2)c1

- IC50 [1]: 15 µM
Molecule: Cc1c(-c2ccc(Cl)cc2)sc2nc(Cc3ccccc3)[nH]c(=O)c12

- Km (Homo sapiens [2]): 2.4 mM
- kcat/Km (Homo sapiens [3]): 5.5 10^4/M/s
- kcat (Homo sapiens [4]): 132 s⁻¹
Molecule: phenylpyruvate

- IC50 [1]: 7.2 µM
Molecule: CCCCNC(=O)c1cc(-c2ccc(Br)cc2)sc1N

- IC50 [1]: 19 µM
Molecule: Cc1c(-c2ccc(Cl)cc2)sc2[nH]c(=O)n(-c3ccccc3)c(=O)c12

- IC50 [1]: 7.9 µM
Molecule: Cc1c(-c2cccc(C(F)(F)F)c2)sc(N)c1C(=O)N[C@@H](C)c1cccc2ccccc12

- IC50 [1]: 17 µM
Molecule: Cc1c(-c2ccc(F)cc2)sc2nc(Cc3ccccc3)[nH]c(=O)c12

- IC50 [1]: 4.2 µM
Molecule: Cc1c(-c2cccc(C(F)(F)F)c2)sc(N)c1C(=O)N[C@H](C)c1cccc2ccccc12

- Km (Homo sapiens [2]): 2.17 mM
- kcat/Km (Homo sapiens [3]): 3.2 10^4/M/s
- kcat (Homo sapiens [4]): 68 s⁻¹
Molecule: 4-chlorophenylpyruvate

- IC50 [1]: 1.7 µM
Molecule: Cc1c(-c2cccc(C(F)(F)F)c2)sc2[nH]c(=O)n(Cc3ccccc3)c(=O)c12

- IC50 [1]: 17 µM
Molecule: Cc1c(-c2ccc(Cl)cc2)sc2nc(CCl)[nH]c(=O)c12

- IC50 [1]: 0.81 µM
Molecule: Cc1c(-c2cccc(C(F)(F)F)c2)sc2[nH]c(=O)n(Cc3cccc4ccccc34)c(=O)c12

- IC50 [1]: 27 µM
Molecule: O=c1[nH]c2scc(-c3ccc(Cl)cc3)c2c(=O)n1Cc1ccccc1

- IC50 [1]: 41 µM
Molecule: CCCCNC(=O)c1cc(-c2ccccc2)sc1NC(C)=O

- IC50 [1]: 36 µM
Molecule: O=c1[nH]c2scc(-c3ccccc3)c2c(=O)n1Cc1ccccc1

- IC50 [1]: 4.6 µM
Molecule: Cc1c(-c2ccc3c(c2)OCO3)sc2[nH]c(=O)n(Cc3ccccc3)c(=O)c12

- IC50 [1]: 15 µM
Molecule: C=CCn1c(=O)[nH]c2sc(-c3ccc(Cl)cc3)cc2c1=O

- IC50 [1]: > 100 µM
Molecule: CCOCCNC(=O)c1cc(-c2ccc(Cl)cc2)sc1N

- IC50 [1]: 7.6 µM
Molecule: Cc1c(-c2ccccc2)sc2[nH]c(=O)n(Cc3ccccc3)c(=O)c12

- IC50 [1]: 2.6 µM
Molecule: Cc1c(-c2cccc(C(F)(F)F)c2)sc(N)c1C(=O)NCc1cccc2ccccc12

- IC50 [1]: 39 µM
Molecule: CCCCNC(=O)c1cc(-c2ccccc2)sc1NC(=O)CCC

- IC50 [1]: 1.9 µM
Molecule: Cc1c(-c2ccc(Cl)c(Cl)c2)sc2[nH]c(=O)n(Cc3ccccc3)c(=O)c12

- IC50 [1]: 16 µM
Molecule: CCCCn1c(=O)[nH]c2sc(-c3ccccc3)cc2c1=O

- IC50 [1]: 84 µM
Molecule: Nc1sc(-c2ccc(Cl)cc2)cc1C(=O)NCCc1ccccc1

- IC50 [1]: > 100 µM
Molecule: Cc1c(-c2ccccc2)sc2[nH]c(=O)n(-c3ccccc3)c(=O)c12

- Km (Homo sapiens [2]): 6.7 mM
- kcat/Km (Homo sapiens [3]): 0.43 10^4/M/s
- kcat (Homo sapiens [4]): 28 s⁻¹
Molecule: 4-methoxyphenylpyruvate

- IC50 [1]: 5.1 µM
Molecule: Cc1c(-c2ccc(Cl)cc2)sc2[nH]c(=O)n(Cc3ccccc3)c(=O)c12

- Km (Homo sapiens [2]): 3.62 mM
- kcat/Km (Homo sapiens [3]): 0.37 10^4/M/s
- kcat (Homo sapiens [4]): 13 s⁻¹
Molecule: 4-hydroxylphenylpyruvate

- solubility [11]: 0.016 mg/mL (≈ 33.3 µM)
- IC50 (NCI-H1299 [13]; NCI-H1299, 72 h): 7.6 µM
- IC50 (A549 [16]; A549, 72 h): 3 µM
- IC50 [1]: 1 µM
- deltaTm (Homo sapiens [21]): Dde
- IC50 (HCC827 [23]; HCC827, 72 h): 5.2 µM
- IC50 (NCI-H1650 [25]; NCI-H1650, 72 h): 5.3 µM
Molecule: Cc1c(-c2cccc(C(F)(F)F)c2)sc2[nH]c(=O)n([C@H](C)c3cccc4ccccc34)c(=O)c12
- inhibition (A549 [5]): Dde
- Activity (A549 [6]): Active
- inhibition at 10 µM (NCI-H1650 [7]): 90%
- inhibition (NCI-H1650 [8]): Dde
- Activity (A549 [9]): Dde
- inhibition (NCI-H1299 [10]): Dde
- inhibition (HCC827 [12]): Dde
- Activity (NCI-H1299 [13]; DDE = dose-dependent effect): Dde
- inhibition at 10 µM (HCC827 [14]): 90%
- inhibition (NCI-H1299 [15]): Dde
- Activity (A549 [16]; DDE = dose-dependent effect): Dde
- inhibition (A549 [17]): Dde
- inhibition (A549 [18]): Dde
- inhibition (NCI-H1650 [19]): Dde
- inhibition (HCC827 [20]): Dde
- inhibition at 10 µM (NCI-H1299 [22]): 90%
- Activity (HCC827 [23]; DDE = dose-dependent effect): Dde
- inhibition at 10 µM (A549 [24]): 90%
- Activity (NCI-H1650 [25]; DDE = dose-dependent effect): Dde

- solubility [11]: 0.015 mg/mL (≈ 31.2 µM)
- IC50 [1]: 2.5 µM
Molecule: Cc1c(-c2cccc(C(F)(F)F)c2)sc2[nH]c(=O)n([C@@H](C)c3cccc4ccccc34)c(=O)c12

- IC50 [1]: 13 µM
Molecule: CCCCCCCCNC(=O)c1cc(-c2ccccc2)sc1N

- IC50 [1]: 3.5 µM
Molecule: Cc1c(-c2ccc(Cl)cc2Cl)sc2[nH]c(=O)n(Cc3ccccc3)c(=O)c12

- IC50 [1]: 36 µM
Molecule: Nc1sc(-c2ccc(Cl)cc2)cc1C(=O)NCCc1ccc(Cl)cc1

- IC50 [1]: 4.8 µM
Molecule: Cc1c(-c2ccc(Cl)cc2)sc2[nH]c(=O)n(Cc3ccc(C(F)(F)F)cc3)c(=O)c12

- IC50 [1]: 47 µM
- IC50 [26]: 27 µM
Molecule: O=C(O)c1cccc(-c2cc(C(=O)O)ncc2C(=O)O)c1

- IC50 [27]: > 100 µM
Molecule: Ic1cc(-c2ccccc2)ncn1

- IC50 [1]: 15 µM
Molecule: CCCCNC(=O)c1cc(-c2ccc(Cl)cc2)sc1N

- IC50 [1]: 168 µM
Molecule: Nc1sc(-c2ccccc2)cc1C(=O)NCC1CCOC1 (centres undefined)

- IC50 [1]: 15 µM
Molecule: CCCCNC(=O)c1c(N)sc(-c2ccc(Cl)cc2)c1CCCC
